Data on six molecules can be found in ChEMBL document CHEMBL4364287, “Enhanced Inhibition of Influenza A Virus Adhesion by Di- and Trivalent Hemagglutinin Inhibitors” (J Med Chem, 2019).

pIC50, pKi: −log10 of the molar value. Calls of active or inactive are those of the source. The rule behind the calls is not given here.

Broadly, the pIC50 is the IC50 on a negative log10 scale, so that one unit is a factor of ten. As a reminder, the pKi is −log10 of the Ki, conventionally taken in molar units.

Series [1] has as its system Influenza A virus. Briefly: Antiviral activity against Influenza A virus WU95 expressing Influenza A virus (A/Netherlands/178/1995(H3N2)) H3 hemagglutinin infected in MDCK2 cells at 20 nM preincubated with virus for 4 hrs followed by cell infection and measured after 2 hrs by DAPI staining-based assay. In kind it is functional, organism-based. The gist of the method: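 WU95 was preincubated 4 h at room temperature in Opti-mem with or without 15 µM compound, ±10 µM oseltamivir carboxylate. The mixture was diluted 500-fold onto confluent MDCK-II for 2 h, giving end concentrations of 30 nM compound, 20 nM OC and MOI 0.01. Cells were washed, kept overnight at 37 °C with 10 nM bafilomycin, then fixed and nucleoprotein-immunostained.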

Series [2] can be described thus: Inhibition of sensor loaded biotinylated-LAMP1 binding to Influenza A virus (A/Netherlands/178/1995(H3N2)) H3 hemagglutinin expressed in Influenza virus WU95 in presence of NA inhibitor oseltamivir carboxylate by biolayer interferometric analysis. The gist of the method: (§1)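 OctetRed BLI: streptavidin sensors were saturated with biotinylated LAMP1 in PBS pH 7.4. They were dipped into WU95 (8 HAU, 2.5 × 10^8 particles per well) preincubated 4 h at room temperature with compound and 10 µM (end concentration) oseltamivir carboxylate. Initial binding rate was compared with a no-compound control.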
(Biolayer interferometry detects binding as a change in optical thickness at a sensor tip.)

Series [3] has as its system Influenza A virus (A/Netherlands/178/1995(H3N2)). Briefly: Inhibition of sensor loaded biotinylated-LAMP1 binding to Influenza A virus (A/Netherlands/178/1995(H3N2)) H3 hemagglutinin expressed in Influenza virus WU95 at 20 uM in presence of NA inhibitor oseltamivir carboxylate by biolayer interferometric analysis. Summed up:
as §1

For series [4] the test system is unchanged. The series is described as follows: Potency index, ratio of compound 7 IC50 to test compound IC50 for inhibition of sensor loaded biotinylated-LAMP1 binding to Influenza A virus (A/Netherlands/178/1995(H3N2)) H3 hemagglutinin expressed in Influenza virus WU95.
The test system is the same in series [5]. The series is described as follows: Potency index, ratio of compound 8 IC50 to test compound IC50 for Inhibition of Influenza A virus (A/Netherlands/178/1995(H3N2)) H3 hemagglutinin expressed in Influenza virus WU95 assessed as reduction in human erythrocytes hemagglutination. In kind it is cell-based.
Series [6] is described as follows: Inhibition of Influenza A virus (A/Netherlands/178/1995(H3N2)) H3 hemagglutinin expressed in Influenza virus WU95 assessed as reduction in human erythrocytes hemagglutination preincubated for 4 hrs followed by erythrocytes addition and measured after 2 hrs. In kind it is cell-based. Summed up:
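Four hemagglutination units of virus were preincubated 4 h at room temperature with limiting compound dilutions in the presence of oseltamivir carboxylate. Then 0.5% (v/v) erythrocytes were added for 2 h at 4 °C. The lowest inhibiting concentration was recorded; two experiments were run in duplicate and means are reported.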

The subject of series [7] is Influenza A virus (A/Bilthoven/1761/1976(H3N2)). Briefly: Inhibition of sensor loaded biotinylated-LAMP1 binding to Influenza A virus (A/Bilthoven/1761/1976(H3N2)) H3 hemagglutinin expressed in Influenza virus VI75 at 3 uM by biolayer interferometric analysis. The gist of the method: (§2)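 BLI with streptavidin sensors loaded to saturation with biotinylated LAMP1 (PBS, pH 7.4). VI75 virus was preincubated 4 h at room temperature with 3 µM compound, without or with 10 µM oseltamivir carboxylate. Initial virus binding rate was compared with a compound-free control.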

Series [8] deals with Influenza A virus. Briefly: Antiviral activity against Influenza A virus WU95 expressing Influenza A virus (A/Netherlands/178/1995(H3N2)) H3 hemagglutinin infected in MDCK2 cells preincubated with virus for 4 hrs followed by cell infection and measured at 7 hrs post-infection by DAPI staining-based assay. In kind it is functional, organism-based. Summed up:
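Single-cycle infection: WU95 in Opti-mem was preincubated 4 h at room temperature with varying compound concentrations. Confluent MDCK-II cells were inoculated in triplicate at MOI 0.005 and fixed at 7 h post-infection in methanol (−20 °C, 5 min). Cells were immunostained for nucleoprotein (HB65, Alexa 488 secondary), counterstained with DAPI, and infected cells per well were counted.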

Series [9] has as its system Influenza A virus (A/Netherlands/178/1995(H3N2)). Briefly: Inhibition of sensor loaded biotinylated-LAMP1 binding to Influenza A virus (A/Netherlands/178/1995(H3N2)) H3 hemagglutinin expressed in Influenza virus WU95 at 3 uM in presence of NA inhibitor oseltamivir carboxylate by biolayer interferometric analysis. Summed up:
as §1

The subject of series [10] is Influenza A virus. The series is described as follows: Antiviral activity against Influenza A virus WU95 expressing Influenza A virus (A/Netherlands/178/1995(H3N2)) H3 hemagglutinin infected in MDCK2 cells assessed as reduction in virus-induced cytopathogenicity preincubated with virus for 4 hrs followed by cell infection and measured after 3 days by DAPI staining-based assay. In kind it is functional, organism-based. Summed up:
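WU95 virus was preincubated 4 h at room temperature in Opti-mem with varying compound concentrations. It was then inoculated onto confluent MDCK-II cells at MOI 0.005 and held 3 days with 1 µg/ml TPCK-trypsin to allow multiple rounds of infection. Cells were fixed and DAPI-stained, and monolayers inspected visually; absence of stained cells was taken as cell killing.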
A general note: Damage to the host cells serves as the signal in cytopathic effect assays.

Series [11] concerns Influenza A virus (A/Bilthoven/1761/1976(H3N2)). Briefly: Inhibition of sensor loaded biotinylated-LAMP1 binding to Influenza A virus (A/Bilthoven/1761/1976(H3N2)) H3 hemagglutinin expressed in Influenza virus VI75 at 3 uM in presence of NA inhibitor oseltamivir carboxylate by biolayer interferometric analysis. The gist of the method: as §2
The subject of series [12] is MDCK-II. Briefly: Cytotoxicity against MDCK2 cells assessed as reduction in cell viability measured after 24 hrs by WST1 assay. It is filed as cell-based, Canis lupus familiaris. The note with it: dog. Summed up: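 MDCK-II cells were incubated 24 h in Opti-mem with compounds at different concentrations. Cell number and viability were then read by WST-1 assay.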

As for `CCC(CC)O[C@@H]1C=C(C(=O)O)C[C@H](N)[C@H]1NC(C)=O`, in series [1], the outcome was Active.

`C#CCO[C@@H]1O[C@H](CO)[C@@H](O[C@@H]2O[C@H](CO[C@]3(C(=O)O)C[C@H](O)[C@@H](NC(C)=O)[C@H]([C@H](O)[C@H](O)CO)O3)[C@H](O)[C@H](O)[C@H]2O)[C@H](O)[C@H]1NC(C)=O`: the negative-log IC50 (pIC50) in series [2] is 3.52.

For the molecule `CC(=O)N[C@H]1[C@H](O[C@H]2[C@@H](O)[C@@H](CO)O[C@@H](O[C@H]3[C@H](O)[C@@H](O)[C@H](n4cc(-c5ccc(-c6cn(CCCC(=O)Nc7cccc(-c8cc(-c9cccc(NC(=O)CCCn%10cc(-c%11ccc(-c%12cn([C@@H]%13O[C@H](CO)[C@@H](O[C@@H]%14O[C@H](CO)[C@H](O)[C@H](O[C@@H]%15O[C@H](CO)[C@@H](O[C@@H]%16O[C@H](CO)[C@H](O)[C@H](O)[C@H]%16O)[C@H](O)[C@H]%15NC(C)=O)[C@H]%14O)[C@H](O)[C@H]%13O)nn%12)cc%11)nn%10)c9)cc(-c9cccc(NC(=O)CCCn%10cc(-c%11ccc(-c%12cn([C@@H]%13O[C@H](CO)[C@@H](O[C@@H]%14O[C@H](CO)[C@H](O)[C@H](O[C@@H]%15O[C@H](CO)[C@@H](O[C@@H]%16O[C@H](CO)[C@H](O)[C@H](O)[C@H]%16O)[C@H](O)[C@H]%15NC(C)=O)[C@H]%14O)[C@H](O)[C@H]%13O)nn%12)cc%11)nn%10)c9)c8)c7)nn6)cc5)nn4)O[C@@H]3CO)[C@@H]2O)O[C@H](CO)[C@@H](O[C@@H]2O[C@H](CO)[C@H](O)[C@H](O)[C@H]2O)[C@@H]1O`, the inhibition entry in series [3] is “inactive”.

Consider `CC(=O)N[C@H]1[C@H]([C@H](O)[C@H](O)CO)O[C@@](OC[C@H]2O[C@@H](O[C@H]3[C@H](O)[C@@H](O)[C@H](OCc4cn([C@@H]5O[C@H](CO)[C@@H](n6cc(-c7ccc(-c8cn([C@H]9[C@H](O)[C@@H](O)[C@H](n%10cc(CO[C@@H]%11O[C@H](CO)[C@@H](O[C@@H]%12O[C@H](CO[C@]%13(C(=O)O)C[C@H](O)[C@@H](NC(C)=O)[C@H]([C@H](O)[C@H](O)CO)O%13)[C@H](O)[C@H](O)[C@H]%12O)[C@H](O)[C@H]%11O)nn%10)O[C@@H]9CO)nn8)cc7)nn6)[C@H](O)[C@H]5O)nn4)O[C@@H]3CO)[C@H](O)[C@@H](O)[C@H]2O)(C(=O)O)C[C@@H]1O`, for which the pIC50 in series [2] was 4.89. The Ratio IC50 in series [4] amounted to 23.

Regarding `CC(=O)N[C@H]1[C@H]([C@H](O)[C@H](O)CO)O[C@@](OC[C@H]2O[C@@H](O[C@H]3[C@H](O)[C@@H](O)[C@H](OCc4cn(CCCC(=O)Nc5cccc(-c6cc(-c7cccc(NC(=O)CCCn8cc(CO[C@@H]9O[C@H](CO)[C@@H](O[C@@H]%10O[C@H](CO[C@]%11(C(=O)O)C[C@H](O)[C@@H](NC(C)=O)[C@H]([C@H](O)[C@H](O)CO)O%11)[C@H](O)[C@H](O)[C@H]%10O)[C@H](O)[C@H]9O)nn8)c7)cc(-c7cccc(NC(=O)CCCn8cc(CO[C@@H]9O[C@H](CO)[C@@H](O[C@@H]%10O[C@H](CO[C@]%11(C(=O)O)C[C@H](O)[C@@H](NC(C)=O)[C@H]([C@H](O)[C@H](O)CO)O%11)[C@H](O)[C@H](O)[C@H]%10O)[C@H](O)[C@H]9O)nn8)c7)c6)c5)nn4)O[C@@H]3CO)[C@H](O)[C@@H](O)[C@H]2O)(C(=O)O)C[C@@H]1O`, the Ratio IC50 was 7 in series [5] and 20 in [4]. Moreover, in series [2], the negative-log IC50 (pIC50) is 4.82. The pKi in series [6] was 4.28.

On to `CC(=O)N[C@H]1[C@H](O[C@H]2[C@@H](O)[C@@H](CO)O[C@@H](O[C@H]3[C@H](O)[C@@H](O)[C@H](OCc4cn(CCCC(=O)Nc5cccc(-c6cc(-c7cccc(NC(=O)CCCn8cc(CO[C@@H]9O[C@H](CO)[C@@H](O[C@@H]%10O[C@H](CO)[C@H](O)[C@H](O[C@@H]%11O[C@H](CO)[C@@H](O[C@@H]%12O[C@H](CO[C@]%13(C(=O)O)C[C@H](O)[C@@H](NC(C)=O)[C@H]([C@H](O)[C@H](O)CO)O%13)[C@H](O)[C@H](O)[C@H]%12O)[C@H](O)[C@H]%11NC(C)=O)[C@H]%10O)[C@H](O)[C@H]9O)nn8)c7)cc(-c7cccc(NC(=O)CCCn8cc(CO[C@@H]9O[C@H](CO)[C@@H](O[C@@H]%10O[C@H](CO)[C@H](O)[C@H](O[C@@H]%11O[C@H](CO)[C@@H](O[C@@H]%12O[C@H](CO[C@]%13(C(=O)O)C[C@H](O)[C@@H](NC(C)=O)[C@H]([C@H](O)[C@H](O)CO)O%13)[C@H](O)[C@H](O)[C@H]%12O)[C@H](O)[C@H]%11NC(C)=O)[C@H]%10O)[C@H](O)[C@H]9O)nn8)c7)c6)c5)nn4)O[C@@H]3CO)[C@@H]2O)O[C@H](CO)[C@@H](O[C@@H]2O[C@H](CO[C@]3(C(=O)O)C[C@H](O)[C@@H](NC(C)=O)[C@H]([C@H](O)[C@H](O)CO)O3)[C@H](O)[C@H](O)[C@H]2O)[C@@H]1O`, for which the inhibition entry in series [7], in series [9] and in [11] was “Active” in each case. Further, the pIC50 in series [8] is 4.82; in [2], 5.37. Moreover, the outcome in [10] was Active. In addition, in series [4], the Ratio IC50 turned out to be 71. The Activity result in series [12] is given as “Non-Toxic”.
